How the values were obtained:
Rattus norvegicus [1] = experiment: Antiinflammatory activity in Wistar rat assessed as inhibition of carrageenan-induced hind paw edema at 20 mg/kg, po administered 30 mins before carrageenan challenge measured after 3 hrs by plethysmometer; assay type: functional
Outline: (§1)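 Wistar rats of either sex, 150–175 g, fasted 16 h, n = 6 per group. Compound given orally at 20 mg/kg as a suspension in 1% CMC in water (10 mL/kg); controls got vehicle only. After 30 min, 0.1 mL of 1% carrageenan in saline was injected subplantar into the left hind paw. Paw volume was measured by plethysmometer at 0, 3 and 5 h. Inhibition = (1 − Vt/Vc) × 100, reported as mean ± SEM.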

Rattus norvegicus [2] = experiment: Antiinflammatory activity in Wistar rat assessed as inhibition of carrageenan-induced hind paw edema at 20 mg/kg, po administered 30 mins before carrageenan challenge measured after 5 hrs by plethysmometer; assay type: functional; outline: as §1

SMILES: Cc1cc(O)c(C2=NN(c3ccc(S(N)(=O)=O)cc3)C(c3ccccc3)C2)cc1Cl (stereo not given)
- inhibition in vivo at 20 mg/kg (Rattus norvegicus [1]): 47.4%
- inhibition in vivo at 20 mg/kg (Rattus norvegicus [2]): 60.3%

SMILES: Cc1ccc(-c2cc(C(F)(F)F)nn2-c2ccc(S(N)(=O)=O)cc2)cc1 [CELECOXIB]
- inhibition in vivo at 20 mg/kg (Rattus norvegicus [1]): 82.6%
- inhibition in vivo at 20 mg/kg (Rattus norvegicus [2]): 85.7%

SMILES: Cc1cc(O)c(C2=NN(c3ccc(S(N)(=O)=O)cc3)C(c3ccc(Cl)cc3)C2)cc1Cl (stereo not given)
- inhibition in vivo at 20 mg/kg (Rattus norvegicus [1]): 65.8%
- inhibition in vivo at 20 mg/kg (Rattus norvegicus [2]): 71.4%

SMILES: COc1cc(C)c(Cl)cc1C1=NN(c2ccc(S(N)(=O)=O)cc2)C(c2cc(OC)c(OC)c(OC)c2)C1 (stereo not given)
- inhibition in vivo at 20 mg/kg (Rattus norvegicus [1]): 34.2%
- inhibition in vivo at 20 mg/kg (Rattus norvegicus [2]): 21.4%

SMILES: COc1cc(C)c(Cl)cc1C1=NN(c2ccc(S(N)(=O)=O)cc2)C(c2ccccc2)C1 (stereo not given)
- inhibition in vivo at 20 mg/kg (Rattus norvegicus [1]): 55.3%
- inhibition in vivo at 20 mg/kg (Rattus norvegicus [2]): 59.5%

From ChEMBL document CHEMBL1914430, “Synthesis of some new 1,3,5-trisubstituted pyrazolines bearing benzene sulfonamide as anticancer and anti-inflammatory agents” (Bioorg Med Chem Lett, 2011)
